Assay results: ChEMBL document CHEMBL3244142, “Antifungal properties of 2-bromo-3-fluorosuccinic acid esters and related compounds” (1977)
In brackets after ≈: the same amount, converted by molar mass.

Experiments:
Candida albicans [1] = assay: Antifungal activity against Candida albicans ATCC 10231 at pH 5.6 after 5 days in presence of 10% beef serum; assay type: functional
Aspergillus niger [2] = assay: Antifungal activity against Aspergillus niger ATCC 1004 at pH 7 after 5 days in absence of 10% beef serum; assay type: functional
Summary of the method: (§1)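 Agar-dilution MIC in Sabouraud dextrose agar at pH 5.6 or 7.0, with or without 10% beef serum. Plates were incubated at 28 °C for 5 days. MIC is the lowest concentration (µg/mL) giving 100% inhibition. Steps were 1 µg/mL up to 10, 2 µg/mL from 10–20, and 10 µg/mL from 20–100; 100 µg/mL was the top level, and no inhibition there is scored as >100.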

[3] = test system: Trichophyton mentagrophytes; assay: Antifungal activity against Trichophyton mentagrophytes ATCC 9129 at pH 5.6 after 5 days in presence of 10% beef serum; assay type: functional; summary of the method: as §1
[4] = test system: Trichophyton mentagrophytes; assay: Antifungal activity against Trichophyton mentagrophytes ATCC 9129 at pH 7 after 5 days in presence of 10% beef serum; assay type: functional; summary of the method: as §1
[5] = test system: Trichophyton mentagrophytes; assay: Antifungal activity against Trichophyton mentagrophytes ATCC 9129 at pH 7 after 5 days in absence of 10% beef serum; assay type: functional; summary of the method: as §1
Candida albicans [6] = assay: Antifungal activity against Candida albicans ATCC 10231 at pH 5.6 after 20 h in absence of 10% beef serum; conditions: ATCC 10231, 20 h
Mucor mucedo [7] = assay: Antifungal activity against Mucor mucedo ATCC 7941 at pH 7 after 20 h in absence of 10% beef serum; conditions: ATCC 7941, 20 h
Aspergillus niger [8] = assay: Antifungal activity against Aspergillus niger ATCC 1004 at pH 5.6 after 5 days in presence of 10% beef serum; assay type: functional; summary of the method: as §1
Candida albicans [9] = assay: Antifungal activity against Candida albicans ATCC 10231 at pH 7 after 5 days in presence of 10% beef serum; assay type: functional
Aspergillus niger [10] = assay: Antifungal activity against Aspergillus niger ATCC 1004 at pH 5.6 after 5 days in absence of 10% beef serum; assay type: functional; summary of the method: as §1
Candida albicans [11] = assay: Antifungal activity against Candida albicans ATCC 10231 at pH 7 after 20 h in absence of 10% beef serum; conditions: ATCC 10231, 20 h
Mucor mucedo [12] = assay: Antifungal activity against Mucor mucedo ATCC 7941 at pH 5.6 after 20 h in presence of 10% beef serum; conditions: ATCC 7941, 20 h
Aspergillus niger [13] = assay: Antifungal activity against Aspergillus niger ATCC 1004 at pH 7 after 5 days in presence of 10% beef serum; assay type: functional; summary of the method: as §1
Mucor mucedo [14] = assay: Antifungal activity against Mucor mucedo ATCC 7941 at pH 5.6 after 5 days in absence of 10% beef serum; assay type: functional
Mucor mucedo [15] = assay: Antifungal activity against Mucor mucedo ATCC 7941 at pH 7 after 5 days in presence of 10% beef serum; assay type: functional
[16] = test system: Trichophyton mentagrophytes; assay: Antifungal activity against Trichophyton mentagrophytes ATCC 9129 at pH 5.6 after 5 days in absence of 10% beef serum; assay type: functional; summary of the method: as §1
Mucor mucedo [17] = assay: Antifungal activity against Mucor mucedo ATCC 7941 at pH 7 after 5 days in absence of 10% beef serum; assay type: functional
Candida albicans [18] = assay: Antifungal activity against Candida albicans ATCC 10231 at pH 7 after 5 days in absence of 10% beef serum; assay type: functional
Candida albicans [19] = assay: Antifungal activity against Candida albicans ATCC 10231 at pH 5.6 after 5 days in absence of 10% beef serum; assay type: functional
Mucor mucedo [20] = assay: Antifungal activity against Mucor mucedo ATCC 7941 at pH 5.6 after 5 days in presence of 10% beef serum; assay type: functional
Mucor mucedo [21] = assay: Antifungal activity against Mucor mucedo ATCC 7941 at pH 7 after 20 h in presence of 10% beef serum; conditions: ATCC 7941, 20 h
[22] = Candida albicans, ATCC 10231, 120 h, read-out: MIC
[23] = Aspergillus niger, ATCC 1004, 120 h, read-out: MIC
[24] = Trichophyton mentagrophytes, ATCC 9129, 120 h, read-out: MIC
[25] = Mucor mucedo, ATCC 7941, 120 h, read-out: MIC

SMILES	MIC (Candida albicans [1]; [22]) [µg/mL]	MIC (Aspergillus niger [2]; [23]) [µg/mL]	MIC [3] [µg/mL]	MIC [4, 24] [µg/mL]	MIC [5] [µg/mL]	MIC (Candida albicans [6]) [µg/mL]	MIC (Mucor mucedo [7]) [µg/mL]	MIC (Aspergillus niger [8]; [23]) [µg/mL]	MIC (Candida albicans [9]; [22]) [µg/mL]	MIC (Aspergillus niger [10]) [µg/mL]	MIC (Candida albicans [11]) [µg/mL]	MIC (Mucor mucedo [12]) [µg/mL]	MIC (Aspergillus niger [13]) [µg/mL]	MIC (Mucor mucedo [14]; [25]) [µg/mL]	MIC (Mucor mucedo [15]) [µg/mL]	MIC [16, 24] [µg/mL]	other results
COC(=O)C(Br)C(Br)C(=O)OC (stereo in doubt)	30	60 (≈ 197 µM)	12	20	9 (≈ 29.6 µM)	20 (≈ 65.8 µM)	12 (≈ 39.5 µM)	50	70	30 (≈ 98.7 µM)	50 (≈ 165 µM)	14	90	6 (≈ 19.7 µM)	30	2 (≈ 6.58 µM)	
COC(=O)C(Br)C(Br)C(=O)OC (racemic)			4		4 (≈ 13.2 µM)					14 (≈ 46.1 µM)			40		14		MIC (Candida albicans [1]): 20 µg/mL; MIC (Aspergillus niger [2]): 40 µg/mL (≈ 132 µM); MIC (Mucor mucedo [17]): 8 µg/mL (≈ 26.3 µM); MIC [4]: 10 µg/mL; MIC (Candida albicans [18]): 30 µg/mL (≈ 98.7 µM); MIC (Candida albicans [19]): 16 µg/mL (≈ 52.6 µM); MIC (Aspergillus niger [8]): 30 µg/mL; MIC (Candida albicans [9]): 60 µg/mL; MIC (Mucor mucedo [14]): 6 µg/mL (≈ 19.7 µM); MIC (Mucor mucedo [20]): 9 µg/mL; MIC [16]: 2 µg/mL (≈ 6.58 µM)
COC(=O)[C@@H](F)[C@@H](Br)C(=O)OC (relative stereo)	14	40 (≈ 165 µM)		5		9 (≈ 37 µM)	8 (≈ 32.9 µM)	20	30		20 (≈ 82.3 µM)	8		7 (≈ 28.8 µM)		< 1	MIC [3, 24]: 2 µg/mL; MIC [5, 24]: 2 µg/mL (≈ 8.23 µM); MIC (Aspergillus niger [10]; [23]): 20 µg/mL (≈ 82.3 µM); MIC (Aspergillus niger [13]; [23]): 40 µg/mL; MIC (Mucor mucedo [21]): 12 µg/mL
